An excerpt weighted towards active compounds, which were near 3% of everything screened.
UCH37 inh – blocks the human deubiquitinase UCH37 | inhibition, % (no concentration beside the values) | purified proteasome/UCH37, Ub-AMC cleavage fluorescence | 330,000 tested, 0.33% active | Q9Y5K5;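 active means mean inhibition over replicate wells above about 20%, limit read from the data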
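Test system – human UCH37 enzyme supplied as purified proteasome complex · Incubation – 30 min preincubation with enzyme, 25 min cleavage at room temperature · Detection – AMC fluorescence from Ub-AMC cleavage, excitation 355 nm, emission 460 nm · Benchmarks – no-proteasome wells (full inhibition) and compound-free wells (no inhibition)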
Apaf-1 inh – inhibitors of human Apaf-1 apoptosome; reconstituted apoptosome caspase-3 activity, DEVD-Rh110 fluorescence; 330,000 tested, 0.71% active; O14727; inhibition, % at 20 µM; active means inhibition of at least 40% at 20 µM
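Material: biochemical Apaf-1 apoptosome reconstitution. Medium: Hepes buffer, pH 7.5. Also added: cytochrome c activation, bis-DEVD rhodamine 110 substrate. Timing: 30 min compound preincubation, 50 min activation, room temperature. Measured by: rhodamine 110 fluorescence at Ex 480/Em 540 nm.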
MEKK2wt PB1 HTS – raises or lowers MEK5 binding to wildtype human MEKK2 PB1 domain. 290,000 tested, 1.1% active. binding response (% of control), % at 10 µM. Q9Y2U5. bead flow cytometry, Alexa488-MEK5 binding to MEKK2 WT; actives lie on both sides; in the data active means binding response below about 67% or above about 130%
UBC13 inh – human UBC13 polyubiquitination inhibition; P61088; UBC13 polyubiquitin chain formation, TR-FRET; inhibition, % at 20 µM; 330,000 tested, 0.47% active; AID 485273; in the data active means inhibition above about 45%, passing the limit was not always enough
MEKK3 PB1 HTS – raises or lowers MEK5 binding to the human MEKK3 PB1 domain. Q99759. 290,000 tested, 1.4% active. bead-based flow cytometry, Alexa488-MEK5 binding to MEKK3; actives lie on both sides; 0 = blocked by unlabeled MEK5, 100 = vehicle. binding response (% of control), % at 10 µM;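 active means binding response more than 3 SD above or below the average of its plate-row segment, actives on both sides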;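 further: Alexa488 bead fluorescence after subtracting the streptavidin-only scavenger bead signal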
Target sequence (Q99759 whole entry, looked up, the tested form may be a part): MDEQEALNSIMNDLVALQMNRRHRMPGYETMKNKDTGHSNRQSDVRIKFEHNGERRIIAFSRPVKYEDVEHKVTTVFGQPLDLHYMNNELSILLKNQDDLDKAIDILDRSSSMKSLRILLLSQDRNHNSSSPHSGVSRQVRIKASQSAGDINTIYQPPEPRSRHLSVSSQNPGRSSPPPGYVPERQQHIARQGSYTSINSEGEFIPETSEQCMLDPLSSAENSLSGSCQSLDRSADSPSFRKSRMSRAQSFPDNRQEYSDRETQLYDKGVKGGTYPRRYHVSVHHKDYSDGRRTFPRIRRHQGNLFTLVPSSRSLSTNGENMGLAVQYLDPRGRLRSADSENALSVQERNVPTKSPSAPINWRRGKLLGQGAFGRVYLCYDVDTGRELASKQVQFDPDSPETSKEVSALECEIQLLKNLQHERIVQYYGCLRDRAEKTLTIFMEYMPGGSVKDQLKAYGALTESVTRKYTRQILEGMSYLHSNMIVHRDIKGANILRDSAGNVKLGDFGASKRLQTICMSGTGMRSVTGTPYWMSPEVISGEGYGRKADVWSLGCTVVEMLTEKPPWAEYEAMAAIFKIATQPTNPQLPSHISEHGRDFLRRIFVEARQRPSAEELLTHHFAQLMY
MEKK2mut PB1 HTS – signal of MEK5 binding to mutant human MEKK2 PB1 domain | percent response, % at 10 µM | 290,000 tested, 0.35% active | AID 1530 | bead flow cytometry, Alexa488-MEK5 binding to MEKK2 mutant; in the data active means percent response above about 24%, passing the limit was not always enough
Casp3 UBC13 ctr – inhibits human caspase-3 in UBC13 counter-screen; shares compounds with UBC13 inh; inhibition, % at 20 µM; 1,400 tested, 4% active; Recombinant caspase-3, Caspase-Glo 3/7 luminescence, 60 min;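 active means mean inhibition across replicates above about 26%, limit read from the data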
UBC13 confirm – confirmation of human UBC13 polyubiquitin inhibitors. shares compounds with UBC13 inh. UBC13 polyubiquitination, TR-FRET, biochemical. inhibition, % at 10 µM. 1,400 tested, 68% active. AID 488859; in the data active means inhibition above about 45%
A number is an active result; - = inactive; . = no result shown; [ ] = remark or other dose.

SMILES	UCH37 inh	Apaf-1 inh	MEKK2wt PB1 HTS	UBC13 inh	MEKK3 PB1 HTS	MEKK2mut PB1 HTS	Casp3 UBC13 ctr	UBC13 confirm
CC(=O)N1CCC(C(=O)Nc2ccc3c(c2)CCC3)CC1	-	-	-	-	-	-	.	.
CC(C)(C)OC(=O)N1CCC(NC(=O)c2nc[nH]c2C(=O)NC2CCN(C(=O)OC(C)(C)C)CC2)CC1	-	-	.	-	.	.	.	.
Cc1ccc(S(=O)(=O)Nc2c(O)c3ccccc3oc2=O)cc1	-	-	-	-	-	-	.	.
Cc1ccc(S(=O)(=O)NCCNC(=O)CN2CCCC2)cc1	-	-	-	-	-	-	.	.
CC(O)CNc1nc(NCc2ccccc2)c2cnn(C)c2n1 (stereo not given)	-	-	-	-	-	-	.	.
Cc1cccc(C)c1OCc1nnc(SCC(=O)NCCc2ccccc2)o1	-	-	-	92	-	-	-	-
N#CC1=C(N)OC2=C(C(=O)CC(c3ccccc3)C2)C1c1ccc2c(c1)OCO2 (stereo not given)	-	-	-	-	-	-	.	.
COc1cccc(Nc2nc3ccccc3nc2-n2nc(C)cc2C)c1	-	-	-	-	-	-	.	.
COc1ccc(C)cc1NC(=O)c1cc(S(=O)(=O)N2CCCCC2)ccc1N1CCOCC1	-	-	.	65.4	.	.	-	50.6
CC(=O)Nc1ccc2c(c1)C(=O)N(c1cccc(C)c1)C2=O	-	-	-	45.7	-	-	-	-
CCCCn1c(N)c(N(CCOC)C(=O)CCCc2nc3ccccc3s2)c(=O)[nH]c1=O	-	-	.	-	.	.	.	.
CCCCCCCSc1nsc(N)n1	-	-	-	-	-	-	.	.
COc1cccc(C(=O)C2CCCN(C/C=C/c3ccccc3OC)C2)c1 (stereo not given)	-	-	-	-	-	-	.	.
Cc1ccc(C(C(=O)NCC2CCCO2)N(C(=O)c2snc(C(N)=O)c2N)c2ccc(C)c(C)c2)o1 (stereo not given)	-	-	-	65	-	-	-	70
CCOc1ccc(C2OC34CCCCC3C(C#N)(C#N)C2(C#N)C(=N)O4)cc1OC (stereo not given)	-	-	-	-	-	-	.	.
CCC1(CC)Cc2ccccc2-c2nc(NN)[nH]c(=O)c21	-	-	-	-	-	-	.	.
NCCCC[C@@H]1NC(=O)c2cc([N+](=O)[O-])cc(I)c2SC[C@@H](C(N)=O)NC(=O)[C@H](Cc2ccc(O)cc2)NC1=O	-	-	-	58.7	-	-	-	80.7
COc1ccc(N(C(=O)c2snc(C(N)=O)c2N)C(C(=O)NC2CCCC2)c2ccco2)cc1 (stereo not given)	-	-	-	82	-	-	-	90
O=C(O)CCN1CC2([N+](=O)[O-])CC=C(OCCO)C([N+](=O)[O-])(C1)C2 (stereo not given)	-	-	-	-	-	-	.	.
Cc1ccccc1CNC(=O)CCCC(=O)n1nc(C)c2ccccc21	-	-	-	46	-	-	-	63
COc1ccc(N(C(=O)c2snc(C(N)=O)c2N)C(C(=O)NC2CCCCC2)c2ccc(C)o2)cc1 (stereo not given)	-	-	-	60	-	-	-	55
O=S1(=O)CC(O)C(N=Nc2c(O)n(Cc3ccccc3)c3ccccc23)C1 (stereo not given)	-	-	-	55.5	-	-	-	-
CN(CCNC(=O)CCCOc1cc(=O)n(C)c2ccccc12)Cc1ccccc1	-	-	-	50.9	-	-	-	68.3
COCCCn1c(N)c(-c2nc3ccccc3n2C)c2nc3ccccc3nc21	-	-	-	62	-	-	-	59
Cc1cccc(Cn2c(N(C)CCO)nc3c2c(=O)[nH]c(=O)n3C)c1	-	-	-	-	-	-	.	.
SMILES	UCH37 inh	Apaf-1 inh	MEKK2wt PB1 HTS	UBC13 inh	MEKK3 PB1 HTS	MEKK2mut PB1 HTS	Casp3 UBC13 ctr	UBC13 confirm
COc1ccc(-c2sc3ccc(OC)cc3c2C#Cc2cncn2C)cc1	-	-	.	48.3	.	.	-	-
NC(=O)c1nsc(C(=O)N(c2cccc(F)c2)C(C(=O)NC2CCCC2)c2ccco2)c1N (stereo not given)	-	-	0.0[inhibitor]	53	1.0[inhibitor]	-	-	-
CC(C)CCNC(=O)C(c1ccco1)N(Cc1ccccc1)C(=O)c1snc(C(N)=O)c1N (stereo not given)	-	-	-	-	-	-	.	.
Cc1ccc(C)c(OCC(O)CN2CCN(CCN3C(=O)c4cccc5cccc(c45)C3=O)CC2)c1 (stereo not given)	-	-	-	83.8	-	-	-	101.4
CCOC(=O)C1(CC2CC2)CCN(Cc2cnc(-c3ccccc3C)nc2)CC1	-	-	-	-	-	-	.	.
CCCCC(=O)Nc1ccc2c3c(cccc13)C(=O)N2CC	-	-	-	60.5	-	-	-	66.2
CCC1(CC)Cc2ccccc2-c2[nH]c(=S)[nH]c(=O)c21	-	-	.	59	.	.	-	-
COc1ccc2c(C)cc(SCC(=O)Nc3cccnc3Cl)nc2c1	-	-	-	-	-	-	.	.
Cc1cc(C)cc(N(C(=O)c2snc(C(N)=O)c2N)C(C(=O)NCC2CCCO2)c2ccc(C)o2)c1 (stereo not given)	-	-	-	60	-	-	-	49
CCOc1ccccc1N1C(=O)c2ccc(S(=O)(=O)c3ccc(C(=O)O)cc3)cc2C1=O	-	-	-	-	-	-	.	.
CC(C)CC(C(=O)NC1CCCC1)N(Cc1ccc2c(c1)OCO2)C(=O)c1snc(C(N)=O)c1N (stereo not given)	-	-	-	46	-	-	-	-
CCC(=O)Nc1cccc(C2=NOC3(C2)C[C@@H](C(N)=O)N(C(=O)c2ccc(OC)cc2)C3)c1 (stereo not given in full)	-	-	-	-	-	-	.	.
c1ccc2c(N3CCCCC3)nnc(N3CCCCC3)c2c1	.	.	-	.	-	-	.	.
CCN1CCN(C(=O)c2cc3c(s2)-c2c(C)cccc2OC3)CC1	-	-	-	80	-	-	54	76
CCOC(=O)c1c(NC(C)=O)sc2c(OCC(O)CNC(C)(C)C)c(Br)ccc12 (stereo not given)	-	-	-	46	-	-	-	74
CCOc1ccc(NC(=O)C(c2ccccn2)N(C(=O)CCl)c2ccc(OCC)cc2)cc1 (stereo not given)	-	.	-	.	-	-	.	.
